The list is not random: actives were taken first. Their share in the collection is about 2.4%.
A3A deaminase: human APOBEC3A DNA deaminase inhibition. inhibition, % at 20 µM. P31941. recombinant A3A, FAM/TAMRA ssDNA deamination fluorescence. hit rate 0.41% among 330,000;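 active means at least 40% inhibition at 20 µM here, with at most 30% in a related deaminase screen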
Target sequence (P31941 whole entry, looked up): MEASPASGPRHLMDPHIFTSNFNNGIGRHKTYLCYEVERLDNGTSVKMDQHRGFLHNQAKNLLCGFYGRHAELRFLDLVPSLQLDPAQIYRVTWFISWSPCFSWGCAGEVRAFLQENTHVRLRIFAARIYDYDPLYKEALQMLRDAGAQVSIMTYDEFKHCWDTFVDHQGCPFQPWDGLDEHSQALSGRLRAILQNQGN
HKDC1 inh: blocks human hexokinase HKDC1 activity | Q2TB90 | recombinant HKDC1, G6PDH/diaphorase resazurin coupled fluorescence | inhibition, % at 20 µM | hit rate 0.16% among 340,000 | AID 493160;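 active means inhibition above about 35% when tested at 20 µM, limit read from the data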
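Assay system: recombinant HKDC1 hexokinase; detection: coupled resazurin fluorescence, excitation 525 nm, emission 613 nm; benchmarks: DMSO-plus-enzyme-mix negative control, buffer-substituted positive control; compound dosing: single 20 µM dose; schedule: 90 min at room temperature in dark; also added: glucose plus 1 mM ATP as hexokinase substrates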
PfM18AAP inh: PfM18AAP enzyme inhibition; recombinant PfM18AAP, H-Glu-NHMec fluorogenic cleavage; inhibition, % at 7.35 µM; hit rate 1.2% among 290,000;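 active means inhibition above the campaign mean inhibition over all tested compounds plus 3 SD, cut at about 28% in these data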
UBC9 SUMO inh: inhibitors of human SUMOylation (UBC9); P63279; HTRF SUMOylation assay, SAE1/SAE2 + UBC9, in vitro; inhibition, % at 35 µM; hit rate 0.36% among 290,000; in the data active means inhibition above about 50%, passing the limit was not always enough
APOBEC3G inh: blocks human APOBEC3G single-stranded DNA deamination | AID 493012 | hit rate 0.28% among 330,000 | inhibition, % at 20 µM | recombinant A3G, ssDNA deamination FAM/TAMRA fluorescence | Q9HC16;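 active means inhibition of at least 40% at 20 µM, with no more than 30% in the related APOBEC3A deaminase screen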
Target sequence (Q9HC16 whole entry, looked up): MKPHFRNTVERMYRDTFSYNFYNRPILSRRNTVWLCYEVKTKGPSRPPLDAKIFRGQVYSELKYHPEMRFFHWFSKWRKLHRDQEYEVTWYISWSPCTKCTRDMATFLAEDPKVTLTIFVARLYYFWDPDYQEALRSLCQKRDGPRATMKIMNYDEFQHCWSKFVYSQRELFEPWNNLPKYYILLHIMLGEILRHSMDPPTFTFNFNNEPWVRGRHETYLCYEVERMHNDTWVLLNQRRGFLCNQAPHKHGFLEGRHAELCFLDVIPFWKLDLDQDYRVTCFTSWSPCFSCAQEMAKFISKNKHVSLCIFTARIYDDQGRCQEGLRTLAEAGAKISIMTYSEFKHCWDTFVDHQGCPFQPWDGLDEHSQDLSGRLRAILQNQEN
PfG6PD inh: PfG6PD (Plasmodium falciparum) enzyme inhibition; PfGluPho enzyme, NADPH resazurin-diaphorase fluorescence; inhibition, % at 20 µM; hit rate 0.78% among 350,000; AID 504690;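 active means inhibition reaching at least a set limit at 20 µM in the primary screen, cut at about 59% in these data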
PfGluPho conf: confirmation of Plasmodium falciparum G6PD inhibitors; shares compounds with PfG6PD inh; recombinant PfGluPho, NADPH-diaphorase-resazurin fluorescence; inhibition, % at 20 µM; hit rate 34% among 2,400;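 active means inhibition of at least 50% at 20 µM in any single replicate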
Diaphorase 10uM: diaphorase inhibition or oxidation at 10 uM NADPH; hit rate 39% among 820; AID 504862; inhibition, % at 20 µM; shares compounds with PfG6PD inh; diaphorase-coupled resazurin reduction, fluorescence, NADPH 10 uM;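 active means average inhibition reaching 50% or more with the compound at 20 µM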;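 further: resorufin red fluorescence formed as diaphorase reduces resazurin using NADPH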
Diaphorase 30uM: inhibits diaphorase or oxidizes, flagging false PfG6PD hits; inhibition, % at 20 µM; Diaphorase/resazurin coupled assay, resorufin fluorescence, 30 uM NADPH; shares compounds with PfG6PD inh; hit rate 29% among 820;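 active means inhibition averaging 50% or more, tested at 20 µM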
Large screens that a line does not name were inactive (follow-up assays come after a bar, where shown).

COc1ccc(CCNC(=O)Nc2cccc([N+](=O)[O-])c2)cc1OC	none
O=C1/C(=N\S(=O)(=O)c2cccs2)C([n+]2ccccc2)=C([O-])c2ccccc21	PfG6PD inh 65 | PfGluPho conf inactive
CC(C)Nc1nc2nonc2nc1Nc1ccccc1	none
COc1cc(C(=O)NNC(=O)CCOc2cccc(Br)c2)cc(OC)c1OC	none (no result: PfM18AAP inh, UBC9 SUMO inh)
CCOC(=O)c1ccc(-n2nc(C(F)(F)F)c3c(C)cc(=O)oc32)cc1	none (no result: A3A deaminase, HKDC1 inh, UBC9 SUMO inh, APOBEC3G inh, PfG6PD inh)
CCOC(=O)c1ccccc1NS(=O)(=O)c1ccccc1	PfG6PD inh 79 | PfGluPho conf 60 | Diaphorase 10uM 58 | Diaphorase 30uM 54
O=C(/C=C1\C(=O)Nc2ccccc21)/C=C1\C(=O)Nc2ccccc21	PfG6PD inh 81 (no result: A3A deaminase, APOBEC3G inh) | PfGluPho conf inactive
COc1ccc(OC)c(/C=N/NC(=O)CCCC(=O)Nc2cccc(Br)c2)c1	PfG6PD inh 75 | PfGluPho conf inactive
O=C(N/N=C/c1ccc([N+](=O)[O-])cc1)c1cccnc1	none
CCOC(=O)C(C)On1c(-c2cccc(Cl)c2)nc2ccc([N+](=O)[O-])cc21 (stereo unspecified)	PfG6PD inh 64 | PfGluPho conf inactive
Cn1c(=O)c2c(nc(CN3CCN(C(=O)c4ccco4)CC3)n2CC(=O)C(C)(C)C)n(C)c1=O	none
Cc1sc2nc(CN3CCN(c4ccc(O)cc4)CC3)[nH]c(=O)c2c1C	PfM18AAP inh 31.6, PfG6PD inh 79.3 | PfGluPho conf inactive
COCCNC(=S)Nc1ccc(N2CCOCC2)c(S(=O)(=O)Nc2ccc(Cl)cc2)c1	PfG6PD inh 91.7 (no result: A3A deaminase, HKDC1 inh, PfM18AAP inh, UBC9 SUMO inh, APOBEC3G inh) | PfGluPho conf 70.0 | Diaphorase 10uM inactive | Diaphorase 30uM inactive
Cc1ccc2nc(-c3ccc(SCC(=O)N4CCc5ccccc54)nc3)[nH]c2c1	none | PfGluPho conf inactive
Cc1ccsc1/C=N/NC(=O)CSCc1ccc(Cl)cc1	PfG6PD inh 114 | PfGluPho conf 65 | Diaphorase 10uM 78 | Diaphorase 30uM 58
O=C(COC(=O)c1cnc(Cl)c(Cl)c1)NCCC1=CCCCC1	none
COc1ccc(O)c(/C=c2/sc3nc4cc(C)c(C)cc4n3c2=O)c1	PfG6PD inh 68 | PfGluPho conf inactive
COc1ccccc1/C=N/NC(=O)CO	none
O=[N+]([O-])c1ccc(Cl)c(S(=O)(=O)Nc2cccc(S(=O)(=O)NC3=NCCC3)c2)c1	PfG6PD inh 67 (no result: PfM18AAP inh, UBC9 SUMO inh) | PfGluPho conf inactive
O=[N+]([O-])c1ccc(OCn2cncn2)cc1	none (no result: PfM18AAP inh, UBC9 SUMO inh)
O=C(NN=Cc1c(O)ccc2ccccc12)c1ccncc1	none (no result: A3A deaminase, PfM18AAP inh, UBC9 SUMO inh, APOBEC3G inh)
CC(OC(=O)CCN=C1NS(=O)(=O)c2ccccc21)C(=O)Nc1ccc(N(C)C)cc1 (stereo unspecified)	PfG6PD inh 70.3 (no result: PfM18AAP inh, UBC9 SUMO inh) | PfGluPho conf inactive
Cc1ccc(Cc2c(-c3ccc(Br)cc3)nc3ccc(Br)cn23)cc1	PfG6PD inh 67.4 (no result: A3A deaminase, HKDC1 inh, PfM18AAP inh, UBC9 SUMO inh, APOBEC3G inh) | PfGluPho conf inactive
O=C(Nc1ccccc1)N(O)c1ccc(Cl)cc1	PfG6PD inh 87 | PfGluPho conf inactive
CCOP(=O)(c1ccc(N(C)C)cc1)C(O)c1cc(OC)c(OC)c(OC)c1 (stereo unspecified)	none
COc1ccc(NS(=O)(=O)c2ccc(N3CCOCC3)c(NC(=O)c3ccc(F)cc3)c2)cc1	none
COCCNC(=O)C(C)N(c1ccc(Oc2ccccc2)cc1)S(C)(=O)=O (stereo unspecified)	none
O=C(CN1C(=O)c2cccc3cccc1c23)Nc1ccccc1C(=O)NCc1ccco1	none (no result: UBC9 SUMO inh)
Cc1ccc(-n2c(SCC(=O)Nc3cc(C)on3)nc3c(c2=O)SC(C)C3)cc1 (stereo unspecified)	PfG6PD inh 84 | PfGluPho conf inactive
CC(C)=CCC/C(C)=C/C=N/NC(=O)c1ccccc1[N+](=O)[O-]	PfG6PD inh 67 | PfGluPho conf inactive
Cc1ccc(/C=C/C(=O)OCC(=O)c2ccc3c(c2)NC(=O)CO3)o1	PfG6PD inh 71 (no result: PfM18AAP inh, UBC9 SUMO inh) | PfGluPho conf inactive
O=C(O)CCc1ccc(-c2cccs2)n1NC(=O)c1ccc(Cl)cc1	none
CCc1c(C)sc(NC(=O)c2ccoc2C)c1C(N)=O	PfM18AAP inh 40, APOBEC3G inh 60, PfG6PD inh 94 | PfGluPho conf inactive
CC1(OC(=O)CCc2ccccc2)C(=O)C=C2C=C(c3ccc(C#N)cc3)N(c3ccccc3)C=C2C1=O (stereo unspecified)	PfG6PD inh 71.5 (no result: PfM18AAP inh) | PfGluPho conf inactive
Nc1c(C(=O)Nc2ccc(Cl)c(C(=O)O)c2)sc2nc3c(cc12)CCCC3	PfG6PD inh 59 | PfGluPho conf inactive
CSc1nc(=S)cc(C)[nH]1	PfM18AAP inh 43, PfG6PD inh 70 | PfGluPho conf inactive
C=CCn1c(CCn2c3ccccc3c3ccccc32)n[nH]c1=S	none
CCCCCCCCCCCCCCCC[N+](C)(C)CCN(Cc1ccc(OC)cc1)c1ncccn1	PfG6PD inh 64 (no result: PfM18AAP inh, UBC9 SUMO inh) | PfGluPho conf inactive
N#C/C(=C/c1ccc(N2CCOCC2)o1)c1ccc(Br)cc1	PfG6PD inh 80 | PfGluPho conf inactive
COc1ccccc1C(=O)N=c1sc2c(C)ccc(OC)c2n1C	PfG6PD inh 63 | PfGluPho conf inactive
COc1ccc(OC)c(-c2c3c([nH]c(=S)c2C#N)CCCC3)c1	PfG6PD inh 61 | PfGluPho conf inactive
COc1ccc(-c2c3c([nH]c(=S)c2C#N)CCC3)cc1	PfG6PD inh 64 (no result: A3A deaminase, APOBEC3G inh) | PfGluPho conf inactive
CCc1c(C)nc2ncnn2c1N1CCN(S(=O)(=O)c2ccc(OC)cc2)CC1	none
COc1ccc([N+](=O)[O-])cc1/C=N/NC(=O)CNC(=O)c1cccc(F)c1	PfG6PD inh 70 | PfGluPho conf inactive
Cc1nc(NC(=O)c2ccc(Cl)cc2)sc1Cc1ccc2c(c1)OCO2	PfG6PD inh 60 | PfGluPho conf inactive
Cc1nc(SCCC(=O)O)c2ccccc2n1	none
O=C1C=CC(=O)N1CCNc1ncc(C(F)(F)F)cc1Cl	PfG6PD inh 79 | PfGluPho conf 66 | Diaphorase 10uM inactive | Diaphorase 30uM inactive
COc1ccc(OC(=O)c2cccc(S(=O)(=O)N3CCCC3)c2)cc1	none
Cc1cc([N+](=O)[O-])nn1CC(=O)Nc1sc2c(c1C(N)=O)CCCC2	none
COc1cccc(NC(=O)C2CC2(c2cccc(OC)c2)c2cccc(OC)c2)c1 (stereo unspecified)	PfG6PD inh 111 | PfGluPho conf inactive
Cc1ccc2nc(SCC(=O)c3ccc(O)cc3O)[nH]c2c1	none
